The values that follow come from ChEMBL document CHEMBL1287724, “Discovery of INCB3344, a potent, selective and orally bioavailable antagonist of human and murine CCR2” (Bioorg Med Chem Lett, 2010).

Molecules are shown by their SMILES. Some results are limits rather than exact numbers.

The term IC50 denotes the concentration that inhibits the measured activity by half. As usually defined, the half-life is how long it takes for the measured level to halve. Higher therefore signals slow decline. For orientation: Cmax means the maximum level reached in the sampled fluid or tissue. Broadly, the bioavailability is dose-corrected exposure relative to a reference, in per cent. A lower bioavailability goes with little systemic uptake. One may read the AUC as concentration integrated over time. Read a high AUC as high exposure. The term Vdss denotes a proportionality between amount in the body and measured concentration, not a real space. Higher therefore signals wide distribution into tissue. The term clearance denotes a measure of how efficiently the substance is removed, as volume per time. Low values mean inefficient removal, high ones efficient removal.

In data set [1] the target is C-C chemokine receptor type 2 (Homo sapiens, UniProt P41597). Put plainly: Displacement of [125I]MCP1 from human CCR2 after 30 mins by gamma counter. (In general: In a radioligand displacement assay an active substance lowers the binding of a labelled ligand.)
Sequence of C-C chemokine receptor type 2 (Homo sapiens, UniProt P41597) (P41597 whole entry): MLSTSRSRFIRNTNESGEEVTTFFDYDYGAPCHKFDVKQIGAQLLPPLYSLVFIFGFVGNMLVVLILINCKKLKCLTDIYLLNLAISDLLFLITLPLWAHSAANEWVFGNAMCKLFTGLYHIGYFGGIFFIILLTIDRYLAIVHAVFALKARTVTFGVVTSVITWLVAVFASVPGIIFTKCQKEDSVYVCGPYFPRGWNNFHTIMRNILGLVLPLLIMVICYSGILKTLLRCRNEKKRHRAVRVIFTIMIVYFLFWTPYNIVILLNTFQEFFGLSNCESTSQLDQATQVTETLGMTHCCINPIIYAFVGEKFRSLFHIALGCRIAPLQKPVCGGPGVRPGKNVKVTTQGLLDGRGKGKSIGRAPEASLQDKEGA
In data set [2] the target is C-C chemokine receptor type 2 (Mus musculus, UniProt P51683). As to the kind of experiment: Displacement of [125I]MCP1 from mouse CCR2 after 30 mins by gamma counter.
Sequence of C-C chemokine receptor type 2 (Mus musculus, UniProt P51683) (P51683 whole entry): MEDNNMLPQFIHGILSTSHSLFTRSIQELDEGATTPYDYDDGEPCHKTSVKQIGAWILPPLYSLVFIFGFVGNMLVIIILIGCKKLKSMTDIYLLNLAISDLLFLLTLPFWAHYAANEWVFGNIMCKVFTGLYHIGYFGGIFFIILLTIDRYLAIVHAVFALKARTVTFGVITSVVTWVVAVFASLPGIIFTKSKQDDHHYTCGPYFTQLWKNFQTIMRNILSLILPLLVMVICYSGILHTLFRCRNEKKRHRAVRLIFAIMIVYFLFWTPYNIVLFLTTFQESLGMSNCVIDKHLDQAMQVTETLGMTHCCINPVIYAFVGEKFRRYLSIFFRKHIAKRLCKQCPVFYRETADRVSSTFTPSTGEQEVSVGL
Data set [3] in a line: Protein binding in human serum assessed as unbound fraction. The data set is classed as ADME, cell-free. The conditions noted are these: read-out: PB.
Data set [4] in a line: Protein binding in mouse serum assessed as unbound fraction. Particulars: read-out: PB. The data set is classed as ADME, cell-free.
The target in data set [5] is Voltage-gated inwardly rectifying potassium channel KCNH2 (Homo sapiens, UniProt Q12809).
Sequence of Voltage-gated inwardly rectifying potassium channel KCNH2 (Q12809 whole entry): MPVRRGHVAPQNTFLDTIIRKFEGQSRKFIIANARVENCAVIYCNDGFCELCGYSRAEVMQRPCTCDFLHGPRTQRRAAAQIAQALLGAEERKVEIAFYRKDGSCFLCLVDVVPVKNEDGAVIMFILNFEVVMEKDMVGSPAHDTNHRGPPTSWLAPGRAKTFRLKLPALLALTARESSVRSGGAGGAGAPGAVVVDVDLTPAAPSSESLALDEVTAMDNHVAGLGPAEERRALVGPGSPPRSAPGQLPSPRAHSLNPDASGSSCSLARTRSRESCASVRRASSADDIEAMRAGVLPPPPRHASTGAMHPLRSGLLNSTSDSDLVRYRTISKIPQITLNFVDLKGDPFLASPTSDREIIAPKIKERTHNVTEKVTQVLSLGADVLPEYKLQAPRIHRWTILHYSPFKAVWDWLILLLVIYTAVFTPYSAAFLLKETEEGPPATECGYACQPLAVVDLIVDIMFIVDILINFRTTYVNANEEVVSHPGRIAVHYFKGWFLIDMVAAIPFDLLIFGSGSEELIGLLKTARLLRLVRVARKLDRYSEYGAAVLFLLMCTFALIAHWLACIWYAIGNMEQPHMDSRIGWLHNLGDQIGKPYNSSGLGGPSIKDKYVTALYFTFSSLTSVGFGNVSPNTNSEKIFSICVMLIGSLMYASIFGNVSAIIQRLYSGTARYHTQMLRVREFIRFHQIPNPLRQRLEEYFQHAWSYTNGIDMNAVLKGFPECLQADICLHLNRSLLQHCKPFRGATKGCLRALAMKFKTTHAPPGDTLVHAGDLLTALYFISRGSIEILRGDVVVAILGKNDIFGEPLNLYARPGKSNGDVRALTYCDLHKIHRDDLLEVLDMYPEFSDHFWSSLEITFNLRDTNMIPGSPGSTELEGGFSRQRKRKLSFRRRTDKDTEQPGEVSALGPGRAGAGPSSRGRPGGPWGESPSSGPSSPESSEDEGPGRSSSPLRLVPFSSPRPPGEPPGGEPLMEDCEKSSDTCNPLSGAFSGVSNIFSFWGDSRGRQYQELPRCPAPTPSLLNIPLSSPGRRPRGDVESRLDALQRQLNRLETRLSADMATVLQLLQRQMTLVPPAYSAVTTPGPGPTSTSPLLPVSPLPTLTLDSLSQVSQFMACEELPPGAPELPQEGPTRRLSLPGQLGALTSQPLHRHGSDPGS
Data set [6] is described as follows: Half life in CD-1 mouse at 5 mg/kg, iv. The data set is classed as ADME, organism-based. Set-up: dose 5 mg/kg, route intravenous. Particulars: in vivo. The method in brief:
(§1)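 CD-1 mice dosed intravenously at 5 mg/kg and orally at 10 mg/kg. Clearance, steady-state volume of distribution and half-life were taken from the iv arm. Cmax and AUC were taken from the po arm. Oral bioavailability was derived from the po and iv exposures.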

Data set [7] has as its target T1, C-C chemokine receptor type 1 (Mus musculus, UniProt P51675).
T1 sequence (P51675 whole entry): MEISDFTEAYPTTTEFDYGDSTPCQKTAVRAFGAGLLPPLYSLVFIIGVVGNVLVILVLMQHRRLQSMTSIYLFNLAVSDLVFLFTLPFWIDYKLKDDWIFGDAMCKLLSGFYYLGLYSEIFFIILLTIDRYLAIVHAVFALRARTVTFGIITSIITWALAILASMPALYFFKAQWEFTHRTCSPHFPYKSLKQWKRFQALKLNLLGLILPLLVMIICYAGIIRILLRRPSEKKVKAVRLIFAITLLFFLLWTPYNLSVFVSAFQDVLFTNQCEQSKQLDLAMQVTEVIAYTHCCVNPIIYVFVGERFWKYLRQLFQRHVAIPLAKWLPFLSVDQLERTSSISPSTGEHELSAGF
Put plainly: Inhibition of mouse CCR1.

The target in data set [8] is T2, CCR2 protein (Macaca fascicularis, UniProt Q6Y3N0).
T2 sequence (Q6Y3N0 whole entry): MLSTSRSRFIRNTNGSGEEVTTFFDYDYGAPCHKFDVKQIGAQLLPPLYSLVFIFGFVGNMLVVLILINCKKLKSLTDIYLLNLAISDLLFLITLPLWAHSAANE
Put plainly: Inhibition of cynomolgus CCR2.

Data set [9] is described as follows: Cmax in BALB/c mouse at 10 mg/kg, po. The format is ADME, organism-based. The arrangement: dose 10 mg/kg, route oral. The conditions noted are these: in vivo.
Data set [10] in a line: Oral bioavailability in CD-1 mouse at 10 mg/kg, po. The data set is classed as ADME, organism-based. Particulars: in vivo. Put shortly:
as §1

The target in data set [11] is T3, C-C chemokine receptor type 2 (Rattus norvegicus, UniProt O55193).
T3 sequence (O55193 whole entry): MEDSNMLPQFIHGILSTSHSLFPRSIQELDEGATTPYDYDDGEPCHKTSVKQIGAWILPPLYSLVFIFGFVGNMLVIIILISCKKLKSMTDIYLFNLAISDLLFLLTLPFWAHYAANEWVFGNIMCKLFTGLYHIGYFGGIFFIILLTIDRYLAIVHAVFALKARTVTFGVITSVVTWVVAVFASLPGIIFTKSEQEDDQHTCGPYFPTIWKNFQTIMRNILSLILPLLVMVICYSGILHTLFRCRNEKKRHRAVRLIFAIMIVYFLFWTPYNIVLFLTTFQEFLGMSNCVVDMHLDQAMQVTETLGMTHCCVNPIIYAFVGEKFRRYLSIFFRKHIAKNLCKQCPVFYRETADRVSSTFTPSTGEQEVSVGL
As to the kind of experiment: Inhibition of rat CCR2.

The nature of data set [12]: AUC in CD-1 mouse at 10 mg/kg, po. The data set is classed as ADME, organism-based. Set-up: dose 10 mg/kg, route oral. The conditions noted are these: plasma. Put shortly: as §1
Data set [13] concerns Mus musculus. As to the kind of experiment: Volume of distribution at steady state in CD-1 mouse at 5 mg/kg, iv. The format is ADME, organism-based. Set-up: dose 5 mg/kg, route intravenous. Particulars: in vivo. Put shortly: as §1
Data set [14] can be described thus: Clearance in CD-1 mouse at 5 mg/kg, iv. The data set is classed as ADME, organism-based. The conditions noted are these: in vivo. The arrangement: dose 5 mg/kg, route intravenous. Put shortly:
as §1

Data set [15] addresses C-C chemokine receptor type 5 (Mus musculus, UniProt P51682). As to the kind of experiment: Inhibition of mouse CCR5.
Data set [16] in a line: Cmax in CD-1 mouse at 10 mg/kg, po. The format is ADME, organism-based. Particulars: in vivo. Set-up: dose 10 mg/kg, route oral. Put shortly: as §1
Data set [17] can be described thus: AUC in BALB/c mouse at 10 mg/kg, po. The data set is classed as ADME, organism-based. The arrangement: dose 10 mg/kg, route oral. The conditions noted are these: plasma.

Sequence of C-C chemokine receptor type 5 (P51682 whole entry): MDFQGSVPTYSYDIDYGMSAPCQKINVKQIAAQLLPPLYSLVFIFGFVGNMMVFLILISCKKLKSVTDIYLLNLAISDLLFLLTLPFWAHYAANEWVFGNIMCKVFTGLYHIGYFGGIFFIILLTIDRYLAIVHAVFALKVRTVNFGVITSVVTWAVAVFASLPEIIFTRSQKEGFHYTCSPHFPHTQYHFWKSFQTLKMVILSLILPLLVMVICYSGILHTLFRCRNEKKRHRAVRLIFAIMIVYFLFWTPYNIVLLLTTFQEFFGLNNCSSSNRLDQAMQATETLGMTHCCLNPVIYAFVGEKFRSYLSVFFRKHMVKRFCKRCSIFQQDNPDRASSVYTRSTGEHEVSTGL

For `O=C(CNC(=O)c1cccc(C(F)(F)F)c1)N[C@H]1CN([C@H]2CC[C@@H](c3ccccc3)CC2)C[C@@H]1OCc1ccccc1`, the IC50 in [1] amounted to 17 nM; in data set [2] it was 51 nM.
On to `CCO[C@H]1CN([C@H]2CC[C@@](O)(c3ccccc3)CC2)C[C@@H]1NC(=O)CNC(=O)c1cccc(C(F)(F)F)c1`, for which the IC50 in [1] came to 2.3 nM; in data set [2] it was 10 nM. Further, the fraction unbound in [3] came to 0.26; in [4], 0.18.
Take `CCO[C@H]1CN([C@H]2CC[C@@](O)(c3ccc(C)cc3)CC2)C[C@@H]1NC(=O)CNC(=O)c1cccc(C(F)(F)F)c1`: the figures for the IC50 in data set [1] and in data set [2] were 2.3 nM and 2.1 nM, respectively. The fraction unbound in data set [4] was determined as 0.079.
On to `CCO[C@H]1CN([C@H]2CC[C@@](O)(c3ccc4c(c3)OCO4)CC2)C[C@@H]1NC(=O)CNC(=O)c1cccc(C(F)(F)F)c1`, for which the IC50 in data set [5] is 13000 nM; in [7], more than 1000 nM; in [8], 16 nM; in data set [11] it was 7.3 nM; in [15] it was more than 3000 nM. In data set [6], the half-life is 1 h. In addition, the Cmax is 961 nM in [9] and 1890 nM in data set [16]. Besides, in [10], the bioavailability was found to be 47%. Besides, the AUC in [12] came out at 2.66 µM·h; in [17], 3.89 µM·h. Also, the Vdss in data set [13] worked out at 2.8 L/kg. In addition, in [14], the clearance is 85 mL/min/kg. The fraction unbound came to 0.24 in [3] and 0.15 in data set [4].
The compound `O=C(CNC(=O)c1cccc(C(F)(F)F)c1)N[C@H]1CN([C@H]2CC[C@@H](c3ccccc3)C2)C[C@@H]1O` had an IC50 in data set [1] of 120 nM. This counts as sub-micromolar.
On the same count and under the same terms, the result for `O=C(CNC(=O)c1cccc(C(F)(F)F)c1)N[C@H]1CN([C@H]2CC[C@H](c3ccccc3)C2)C[C@@H]1O` reads more than 1000 nM; that for `O=C(CNC(=O)c1cccc(C(F)(F)F)c1)N[C@H]1CN([C@H]2CCC[C@@H](c3ccccc3)C2)C[C@@H]1O`, more than 1000 nM.
The compound `O=C(CNC(=O)c1cccc(C(F)(F)F)c1)N[C@H]1CN([C@H]2CCC[C@H](c3ccccc3)C2)C[C@@H]1O` had an IC50 in [1] of more than 1000 nM.
For the compound `O=C(CNC(=O)c1cccc(C(F)(F)F)c1)N[C@H]1CN([C@H]2CC[C@@H](c3ccccc3)CC2)C[C@@H]1O`, the IC50 in data set [1] was determined as 7.4 nM; in [2], 186 nM. For the same compound, the fraction unbound in data set [3] was found to be 0.026.
`O=C(CNC(=O)c1cccc(C(F)(F)F)c1)N[C@H]1CN([C@H]2CC[C@H](c3ccccc3)CC2)C[C@@H]1O` showed an IC50 in [1] of more than 1000 nM.
For `O=C(CNC(=O)c1cccc(C(F)(F)F)c1)N[C@H]1CN(C2CCN(c3ccccc3)CC2)C[C@@H]1O`, the IC50 in data set [1] amounted to 649 nM.
Regarding `CCO[C@H]1CN([C@H]2CC[C@@H](c3ccccc3)CC2)C[C@@H]1NC(=O)CNC(=O)c1cccc(C(F)(F)F)c1`, the IC50 stood at 0.95 nM in [1] and 1.9 nM in data set [2]. In addition, the fraction unbound was less than 0.005 in [3] and 0.023 in data set [4].
`CCCO[C@H]1CN([C@H]2CC[C@@H](c3ccccc3)CC2)C[C@@H]1NC(=O)CNC(=O)c1cccc(C(F)(F)F)c1`: the IC50 in [1] came out at 2.9 nM; in data set [2], 1.9 nM.
For `CCCCO[C@H]1CN([C@H]2CC[C@@H](c3ccccc3)CC2)C[C@@H]1NC(=O)CNC(=O)c1cccc(C(F)(F)F)c1`, in that order: 47 nM and 54 nM.
